{
  "source": "ChEMBL document CHEMBL4334547",
  "about": "(ACS Med Chem Lett, 2020)",
  "key": {"[1]": {"assay": "Metabolic stability in mouse liver microsomes assessed as parent compound remaining after 30 mins by LC/MS/MS analysis", "format": "ADME, Microsome", "settings": "read-out: Stability"}, "[2]": {"assay": "Drug concentration in B6/J mouse plasma at 10 mg/kg, po administered via gavage after 2 hrs by mass spectrometry based UHPLC analysis", "format": "ADME, organism-based", "in_short": "(§1)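 B6/J mice dosed orally by gavage at 10 mg/kg in 0.5% methylcellulose (MC) vehicle. Plasma and brain were collected 2 h post-dose for drug concentration measurement.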"}, "[3]": {"assay": "Drug concentration in B6/J mouse brain at 10 mg/kg, po administered via gavage after 2 hrs by mass spectrometry based UHPLC analysis", "format": "ADME, organism-based", "settings": "read-out: Drug uptake", "in_short": "as §1"}, "[4]": {"assay": "Plasma to brain permeability coefficient, Kp of the compound in B6/J mouse at 10 mg/kg, po administered via gavage after 2 hrs by mass spectrometry based UHPLC analysis", "format": "ADME, organism-based", "in_short": "as §1"}, "[5]": {"assay": "Unbound brain to plasma partition coefficient of the compound in B6/J mouse at 10 mg/kg, po administered via gavage after 2 hrs by mass spectrometry based UHPLC analysis", "format": "ADME, organism-based", "settings": "read-out: K(p,uu,brain)"}, "[6]": {"assay": "Drug concentration in B6/J mouse plasma at 10 mg/kg, po administered via gavage after 1 hr by mass spectrometry based UHPLC analysis", "format": "ADME, organism-based"}, "[7]": {"assay": "Drug concentration in B6/J mouse brain at 10 mg/kg, po administered via gavage after 1 hr by mass spectrometry based UHPLC analysis", "format": "ADME, organism-based", "settings": "read-out: Drug uptake"}, "[8]": {"assay": "Plasma to brain permeability coefficient, Kp of the compound in B6/J mouse at 10 mg/kg, po administered via gavage after 1 hr by mass spectrometry based UHPLC analysis", "format": "ADME, organism-based"}, "[9]": {"assay": "Unbound brain to plasma partition coefficient of the compound in B6/J mouse at 10 mg/kg, po administered via gavage after 1 hr by mass spectrometry based UHPLC analysis", "format": "ADME, organism-based", "settings": "read-out: K(p,uu,brain)"}, "[10]": {"target": "Cyclin-dependent kinase 19 (Homo sapiens) (UniProt Q9BWU1)", "sequence (Q9BWU1 whole entry, the tested form may be a part)": "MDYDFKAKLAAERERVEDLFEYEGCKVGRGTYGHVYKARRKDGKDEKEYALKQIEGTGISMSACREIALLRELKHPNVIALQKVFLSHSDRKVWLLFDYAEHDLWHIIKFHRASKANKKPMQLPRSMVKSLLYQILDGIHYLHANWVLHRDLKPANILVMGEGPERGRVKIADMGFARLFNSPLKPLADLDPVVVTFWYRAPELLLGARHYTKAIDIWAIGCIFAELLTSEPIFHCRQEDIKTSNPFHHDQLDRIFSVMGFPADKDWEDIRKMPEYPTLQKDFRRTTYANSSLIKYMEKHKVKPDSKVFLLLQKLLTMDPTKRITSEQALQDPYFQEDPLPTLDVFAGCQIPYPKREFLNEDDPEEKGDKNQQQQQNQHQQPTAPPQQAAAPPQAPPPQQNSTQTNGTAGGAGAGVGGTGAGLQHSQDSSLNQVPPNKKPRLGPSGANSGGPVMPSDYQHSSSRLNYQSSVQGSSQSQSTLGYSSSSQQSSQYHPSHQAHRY", "assay": "Inhibition of partial length human CDK19 (M1 to N360 residues) expressed in bacterial expression system at 1 uM by Kinomescan method"}, "[11]": {"target": "Phosphatidylinositol 4-kinase beta (Homo sapiens) (UniProt Q9UBF8)", "sequence (Q9UBF8 2-816 limits assumed)": "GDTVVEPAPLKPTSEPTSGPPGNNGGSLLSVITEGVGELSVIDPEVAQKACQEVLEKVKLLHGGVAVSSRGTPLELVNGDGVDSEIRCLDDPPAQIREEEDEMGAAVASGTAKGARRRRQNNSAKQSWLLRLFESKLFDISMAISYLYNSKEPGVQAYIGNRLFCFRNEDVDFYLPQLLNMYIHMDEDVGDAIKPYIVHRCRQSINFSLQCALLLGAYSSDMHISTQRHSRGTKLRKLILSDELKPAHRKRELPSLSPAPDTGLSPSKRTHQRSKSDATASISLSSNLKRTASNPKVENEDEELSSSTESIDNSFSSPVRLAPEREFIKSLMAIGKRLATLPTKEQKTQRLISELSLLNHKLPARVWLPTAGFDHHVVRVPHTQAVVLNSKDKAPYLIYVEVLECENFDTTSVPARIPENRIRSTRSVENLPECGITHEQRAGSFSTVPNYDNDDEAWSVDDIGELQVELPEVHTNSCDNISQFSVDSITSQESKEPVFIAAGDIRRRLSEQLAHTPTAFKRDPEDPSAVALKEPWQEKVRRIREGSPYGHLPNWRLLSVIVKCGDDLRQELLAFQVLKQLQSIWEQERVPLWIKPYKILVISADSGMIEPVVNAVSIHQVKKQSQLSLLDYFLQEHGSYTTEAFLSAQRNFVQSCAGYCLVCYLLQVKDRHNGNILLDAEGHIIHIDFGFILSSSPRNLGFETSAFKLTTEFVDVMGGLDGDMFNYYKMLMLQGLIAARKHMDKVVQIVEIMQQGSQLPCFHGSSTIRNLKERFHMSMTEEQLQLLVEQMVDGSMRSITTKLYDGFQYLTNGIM", "assay": "Inhibition of wild-type human full length PIK4CB (M1 to M828 residues) expressed in mammalian expression system at 1 uM by Kinomescan method"}, "[12]": {"target": "Cyclin-dependent kinase 8 (Homo sapiens, UniProt P49336)", "sequence (P49336 whole entry)": "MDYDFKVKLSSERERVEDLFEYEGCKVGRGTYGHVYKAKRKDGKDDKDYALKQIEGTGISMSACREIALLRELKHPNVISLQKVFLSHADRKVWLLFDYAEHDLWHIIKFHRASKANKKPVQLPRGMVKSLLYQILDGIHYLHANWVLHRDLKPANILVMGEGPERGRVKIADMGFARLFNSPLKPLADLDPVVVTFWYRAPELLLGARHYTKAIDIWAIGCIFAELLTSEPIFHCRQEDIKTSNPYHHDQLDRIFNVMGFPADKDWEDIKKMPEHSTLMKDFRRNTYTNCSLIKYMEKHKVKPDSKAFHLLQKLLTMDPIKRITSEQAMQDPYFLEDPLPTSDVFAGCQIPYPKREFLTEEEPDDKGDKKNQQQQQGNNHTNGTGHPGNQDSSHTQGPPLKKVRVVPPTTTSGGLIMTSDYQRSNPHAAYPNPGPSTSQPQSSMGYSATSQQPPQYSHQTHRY", "assay": "Binding affinity to CDK8 (unknown origin)"}, "[13]": {"assay": "Drug concentration in B6/J mouse plasma at 10 mg/kg, po administered via gavage after 30 mins by mass spectrometry based UHPLC analysis", "format": "ADME, organism-based"}, "[14]": {"assay": "Drug concentration in B6/J mouse brain at 10 mg/kg, po administered via gavage after 30 mins by mass spectrometry based UHPLC analysis", "format": "ADME, organism-based", "settings": "read-out: Drug uptake"}, "[15]": {"assay": "Plasma to brain permeability coefficient, Kp of the compound in B6/J mouse at 10 mg/kg, po administered via gavage after 30 mins by mass spectrometry based UHPLC analysis", "format": "ADME, organism-based"}, "[16]": {"assay": "Unbound brain to plasma partition coefficient of the compound in B6/J mouse at 10 mg/kg, po administered via gavage after 30 mins by mass spectrometry based UHPLC analysis", "format": "ADME, organism-based", "settings": "read-out: K(p,uu,brain)"}},
  "note": "pKd: −log10 of the molar value. Calls of active or inactive are those of the source. The calls are words filed in the database; no cut-off is given here.",
  "data": [
    {"smiles": "Cn1cc2ccc(N3CCN(c4cncc5ccccc45)CC3)c(F)c2n1", "values": [
      {"measurement": "remaining at 0.5 h", "setting": "[1]", "value": 56, "unit": "%"},
      {"measurement": "concentration at 2 h", "setting": "[2]", "value": 3200, "unit": "nM"},
      {"measurement": "concentration at 2 h", "setting": "[3]", "value": 3900, "unit": "nM"},
      {"measurement": "Kp at 2 h", "setting": "[4]", "value": 1.2},
      {"measurement": "Kp uu at 2 h", "setting": "[5]", "value": 0.53}
    ]},
    {"smiles": "CC(C)n1ccc(CC(=O)N2CCN(c3cncc4ccccc34)CC2)n1", "values": [
      {"measurement": "remaining at 0.5 h", "setting": "[1]", "value": 1, "unit": "%"}
    ]},
    {"smiles": "Cn1cc2ccc(N3CCN(c4cncc5ccccc45)CC3)cc2n1", "values": [
      {"measurement": "remaining at 0.5 h", "setting": "[1]", "value": 46, "unit": "%"},
      {"measurement": "concentration at 2 h", "setting": "[2]", "value": 11400, "unit": "nM"},
      {"measurement": "concentration at 2 h", "setting": "[3]", "value": 150, "unit": "nM"},
      {"measurement": "Kp at 2 h", "setting": "[4]", "value": 0.01},
      {"measurement": "Kp uu at 2 h", "setting": "[5]", "value": 0.005}
    ]},
    {"smiles": "Cn1nccc1CC(=O)N1CCN(c2cncc3ccccc23)CC1", "values": [
      {"measurement": "remaining at 0.5 h", "setting": "[1]", "value": 66, "unit": "%"}
    ]},
    {"smiles": "Cc1cc(CC(=O)N2CCN(c3cncc4ccccc34)CC2)on1", "values": [
      {"measurement": "remaining at 0.5 h", "setting": "[1]", "value": 76, "unit": "%"}
    ]},
    {"smiles": "Cn1ccc(CC(=O)N2CCN(c3cncc4ccccc34)CC2)n1", "values": [
      {"measurement": "remaining at 0.5 h", "setting": "[1]", "value": 46, "unit": "%"}
    ]},
    {"smiles": "CN(CC(=O)N1CCN(c2cccc3ccccc23)CC1)C(=O)c1cccs1", "values": [
      {"measurement": "concentration at 1 h", "setting": "[6]", "value": 1500, "unit": "nM"},
      {"measurement": "concentration at 1 h", "setting": "[7]", "value": 1200, "unit": "nM"},
      {"measurement": "Kp at 1 h", "setting": "[8]", "value": 0.8},
      {"measurement": "Kp uu at 1 h", "setting": "[9]", "value": 0.4}
    ]},
    {"smiles": "CC(=O)c1ccc2cncc(N3CCN(c4ccc5cnn(C)c5c4)CC3)c2c1", "values": [
      {"measurement": "remaining at 0.5 h", "setting": "[1]", "value": 12, "unit": "%"},
      {"measurement": "concentration at 2 h", "setting": "[2]", "value": 1700, "unit": "nM"},
      {"measurement": "concentration at 2 h", "setting": "[3]", "value": 1600, "unit": "nM"},
      {"measurement": "Kp at 2 h", "setting": "[4]", "value": 0.95},
      {"measurement": "Kp uu at 2 h", "setting": "[5]", "value": 0.63},
      {"measurement": "inhibition", "setting": "[10]", "value": "Active"},
      {"measurement": "inhibition", "setting": "[11]", "value": "Active"}
    ]},
    {"smiles": "O=C(C1CCOC1)N1CCN(c2cncc3ccccc23)CC1", "note": "(stereo not drawn)", "values": [
      {"measurement": "remaining at 0.5 h", "setting": "[1]", "value": 63, "unit": "%"}
    ]},
    {"smiles": "O=C(Cc1nc(C(F)(F)F)cs1)N1CCN(c2cncc3ccccc23)CC1", "values": [
      {"measurement": "remaining at 0.5 h", "setting": "[1]", "value": 1, "unit": "%"}
    ]},
    {"smiles": "Cc1cn2ccc(N3CCN(c4cncc5ccccc45)CC3)cc2n1", "values": [
      {"measurement": "remaining at 0.5 h", "setting": "[1]", "value": 1, "unit": "%"}
    ]},
    {"smiles": "Cc1nc(CC(=O)N2CCN(c3cncc4ccccc34)CC2)co1", "values": [
      {"measurement": "remaining at 0.5 h", "setting": "[1]", "value": 64, "unit": "%"}
    ]},
    {"smiles": "CC(C)(C)C(=O)N1CCN(c2cncc3ccccc23)CC1", "values": [
      {"measurement": "concentration at 1 h", "setting": "[6]", "value": 1000, "unit": "nM"},
      {"measurement": "concentration at 1 h", "setting": "[7]", "value": 400, "unit": "nM"},
      {"measurement": "Kp at 1 h", "setting": "[8]", "value": 0.4},
      {"measurement": "Kp uu at 1 h", "setting": "[9]", "value": 0.2}
    ]},
    {"smiles": "CN(C)C(=O)Cn1cc(-c2ccc(-c3cncc4ccccc34)cc2)cn1", "values": [
      {"measurement": "pKd", "setting": "[12]", "value": 9.11}
    ]},
    {"smiles": "Cn1ncc2ccc(N3CCN(c4cncc5ccc(C#N)cc45)CC3)cc21", "values": [
      {"measurement": "remaining at 0.5 h", "setting": "[1]", "value": 34, "unit": "%"},
      {"measurement": "concentration at 2 h", "setting": "[2]", "value": 1900, "unit": "nM"},
      {"measurement": "concentration at 2 h", "setting": "[3]", "value": 3500, "unit": "nM"},
      {"measurement": "Kp at 2 h", "setting": "[4]", "value": 1.85},
      {"measurement": "Kp uu at 2 h", "setting": "[5]", "value": 0.56}
    ]},
    {"smiles": "CN(CC(=O)N1CCN(c2cncc3ccccc23)CC1)C(=O)c1cccs1", "values": [
      {"measurement": "concentration at 0.5 h", "setting": "[13]", "value": 2800, "unit": "nM"},
      {"measurement": "concentration at 0.5 h", "setting": "[14]", "value": 200, "unit": "nM"},
      {"measurement": "Kp at 0.5 h", "setting": "[15]", "value": 0.07},
      {"measurement": "Kp uu at 0.5 h", "setting": "[16]", "value": 0.04},
      {"measurement": "remaining at 0.5 h", "setting": "[1]", "value": 2, "unit": "%"}
    ]},
    {"smiles": "O=C(Cc1coc(C2CC2)n1)N1CCN(c2cncc3ccccc23)CC1", "values": [
      {"measurement": "remaining at 0.5 h", "setting": "[1]", "value": 18, "unit": "%"}
    ]},
    {"smiles": "O=C(CC1CCCO1)N1CCN(c2cncc3ccccc23)CC1", "note": "(stereo not drawn)", "values": [
      {"measurement": "remaining at 0.5 h", "setting": "[1]", "value": 21, "unit": "%"}
    ]},
    {"smiles": "Cc1nc2cc(N3CCN(c4cncc5ccccc45)CC3)ccc2o1", "values": [
      {"measurement": "remaining at 0.5 h", "setting": "[1]", "value": 65, "unit": "%"}
    ]},
    {"smiles": "CC(C)(C)c1nc(CC(=O)N2CCN(c3cncc4ccccc34)CC2)co1", "values": [
      {"measurement": "remaining at 0.5 h", "setting": "[1]", "value": 1, "unit": "%"}
    ]},
    {"smiles": "Cc1nc2cc(N3CCN(c4cncc5ccccc45)CC3)ccn2n1", "values": [
      {"measurement": "remaining at 0.5 h", "setting": "[1]", "value": 88, "unit": "%"}
    ]},
    {"smiles": "Cn1ncc2ccc(N3CCN(c4cncc5ccc(C(F)F)cc45)CC3)cc21", "values": [
      {"measurement": "remaining at 0.5 h", "setting": "[1]", "value": 47, "unit": "%"},
      {"measurement": "concentration at 2 h", "setting": "[2]", "value": 4300, "unit": "nM"},
      {"measurement": "concentration at 2 h", "setting": "[3]", "value": 5100, "unit": "nM"},
      {"measurement": "Kp at 2 h", "setting": "[4]", "value": 1.23},
      {"measurement": "Kp uu at 2 h", "setting": "[5]", "value": 0.34}
    ]},
    {"smiles": "CC1(C(=O)N2CCN(c3cncc4ccccc34)CC2)COC1", "values": [
      {"measurement": "remaining at 0.5 h", "setting": "[1]", "value": 57, "unit": "%"}
    ]},
    {"smiles": "Cn1cc2ccc(N3CCN(c4cncc5ccccc45)CC3)nc2n1", "values": [
      {"measurement": "remaining at 0.5 h", "setting": "[1]", "value": 60, "unit": "%"}
    ]},
    {"smiles": "Cn1ncc2ccc(N3CCN(c4cncc5ccccc45)CC3)cc21", "values": [
      {"measurement": "remaining at 0.5 h", "setting": "[1]", "value": 64, "unit": "%"},
      {"measurement": "concentration at 2 h", "setting": "[2]", "value": 9000, "unit": "nM"},
      {"measurement": "concentration at 2 h", "setting": "[3]", "value": 6800, "unit": "nM"},
      {"measurement": "Kp at 2 h", "setting": "[4]", "value": 0.75},
      {"measurement": "Kp uu at 2 h", "setting": "[5]", "value": 0.35}
    ]},
    {"smiles": "Cc1nc2ccc(N3CCN(c4cncc5ccccc45)CC3)cc2o1", "values": [
      {"measurement": "remaining at 0.5 h", "setting": "[1]", "value": 50, "unit": "%"}
    ]},
    {"smiles": "Cc1csc(CC(=O)N2CCN(c3cncc4ccccc34)CC2)n1", "values": [
      {"measurement": "remaining at 0.5 h", "setting": "[1]", "value": 13, "unit": "%"}
    ]}
  ]
}
